Published values from different studies.
Lines come from different studies, so protocols differ.
Target: Acetylcholinesterase (ache, Electrophorus electricus, UniProt O42275)
Observed: enzyme activity
Mode: inhibitor
Method: Ellman

CCOc1ccc(C=NNC(=S)NCC(=O)c2ccccc2O)cc1 — IC50: 420 µM
CC=C1[C@H]2C=C(C)C[C@]1(N(C)C)c1ccc(=O)[nH]c1C2 — IC50: 0.61 µM
Cc1c(C(=O)[C@H]2[C@H](c3c[nH]c4ccccc34)[C@H]3CCCN3[C@]23C(=O)Nc2cc(Cl)ccc23)cnn1-c1ccccc1 — IC50: > 100 µM
CCOc1ccc(C=NNC(=S)NCC(=O)c2ccc(-c3ccccc3)cc2)cc1 — IC50: 460 µM
CC=C1[C@H]2C=C(C)C[C@]1(N)c1cc(OCCCC)c(=O)[nH]c1C2 — IC50: 110 µM
Cc1c(C(=O)[C@H]2[C@H](c3cn(C)c4ccccc34)[C@H]3CSCN3[C@]23C(=O)Nc2ccccc23)cnn1-c1ccccc1 — IC50: > 100 µM
COc1cc2c(cc1OC)CN(S(=O)(=O)CCc1cn(-c3cnc4ccccc4c3)nn1)CC2 — IC50: 0.028 µM
CC(C)c1cc(C(C)C)c(S(=O)(=O)NNC(=O)C(=O)NNS(=O)(=O)c2c(C(C)C)cc(C(C)C)cc2C(C)C)c(C(C)C)c1 — IC50 (with preincubation): 4.25 µM
C#CCNC(=O)c1cc2ccc(N(CC)CC)cc2oc1=O — IC50 (pH 7.6): > 50 µM
CC=C1[C@H]2C=C(C)C[C@]1(N)c1cc(OCC)c(=O)[nH]c1C2 — IC50: 0.22 µM
COc1cccc2cc(C(=O)NCC3CCN(Cc4ccccc4)CC3)oc12 — IC50: 19.9 µM
C#CCN(C)c1nc(NCCCCC2CCN(Cc3ccccc3)CC2)c(C#N)c(-c2ccccc2)c1C#N — IC50: 0.023 µM
CC=C1[C@H]2C=C(C)C[C@]1(N)c1cc(OCCC)c(=O)[nH]c1C2 — IC50: 10.2 µM
C#CCN(C)c1nc(NCCCC2CCN(Cc3ccccc3)CC2)c(C#N)cc1C#N — IC50: 0.00619 µM
CC=C1[C@H]2C=C(C)C[C@]1(N)c1cc(C)c(=O)[nH]c1C2 — IC50: 0.35 µM
COP(=O)(OC)OC(C)=C1CCOC1=O — IC50 (pH 8): > 1000 µM
CC1(C)O[C@H]2CC(=O)OC[C@]23[C@H]2CC[C@@]4(C)[C@H](c5ccoc5)OC(=O)[C@H]5O[C@]54[C@]2(C)C(=O)C[C@@H]13 — IC50: 1060 µM
Cc1c(C(=O)[C@H]2[C@H](c3c[nH]c4ccc(Br)cc34)CN(C)[C@]23C(=O)Nc2cc(Cl)ccc23)cnn1-c1ccccc1 — IC50: 27.8 µM
CC=C1[C@H]2C=C(C)C[C@]1(N)c1cc(O)c(=O)[nH]c1C2 — IC50: 0.53 µM
O=C(NCCN1CCN(Cc2ccccc2)CC1)c1cc2cccc(O)c2o1 — IC50: 20 µM
Cc1c(C(=O)[C@H]2[C@H](c3c[nH]c4ccc(Br)cc34)[C@H]3CSCN3[C@]23C(=O)Nc2ccc([N+](=O)[O-])cc23)cnn1-c1ccccc1 — IC50: 24.1 µM
